Source: PubChem (The Scripps Research Institute Molecular Screening Center)
M5 ag = human M5 muscarinic receptor agonists, primary screen, CHO-K1 cells, Fluo-8 calcium fluorescence; Muscarinic acetylcholine receptor M5 (Homo sapiens), P08912; CHO-K1 hM5 cells; 0% DMSO wells, 100% maximal acetylcholine response; activation, % at 3 µM; 360,000 tested, 0.19% active; AID 624037, 2012;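 active = activation above the run's mean over test compounds plus 3 SD, cut at about 23% in these data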;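 note: signal is peak over basal fluorescence ratio across the kinetic read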
Target sequence (P08912 whole entry, looked up): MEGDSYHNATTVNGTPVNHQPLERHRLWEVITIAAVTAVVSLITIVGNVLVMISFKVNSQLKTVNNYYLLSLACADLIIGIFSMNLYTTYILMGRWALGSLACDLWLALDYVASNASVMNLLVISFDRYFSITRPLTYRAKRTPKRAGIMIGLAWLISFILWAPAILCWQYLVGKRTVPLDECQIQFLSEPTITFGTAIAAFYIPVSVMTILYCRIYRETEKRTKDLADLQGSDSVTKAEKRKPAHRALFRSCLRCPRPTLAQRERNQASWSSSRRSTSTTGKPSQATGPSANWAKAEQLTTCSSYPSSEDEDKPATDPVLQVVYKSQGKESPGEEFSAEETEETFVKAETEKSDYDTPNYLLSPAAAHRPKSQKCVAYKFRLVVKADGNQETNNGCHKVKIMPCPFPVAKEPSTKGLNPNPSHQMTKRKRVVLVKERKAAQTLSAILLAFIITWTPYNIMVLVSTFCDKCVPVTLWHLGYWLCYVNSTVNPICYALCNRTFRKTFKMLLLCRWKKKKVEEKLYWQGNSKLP
M5 PAM = human M5 muscarinic receptor positive allosteric modulators, primary screen, CHO-K1 cells, Fluo-8 calcium fluorescence | CHO-K1 hM5, ACh EC20 PAM; 0% = ACh EC20, 100% = ACh EC100 | 360,000 tested, 0.3% active | activation, % at 3 µM;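 active = activation above the run cutoff, the mean activation of all test compounds plus 3 SD, cut at about 18% in these data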
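System: CHO-K1 cell line with stable human muscarinic M5 receptor expression | Also added: EC20 acetylcholine as agonist stimulus | Compound: One concentration, 3 µM final (nominal) | Timing: Fluo-8 loading 80 min at 37 °C plus 30 min room temperature | Measured by: Fluo-8 calcium dye fluorescence, kinetic read | Read-out basis: % activation, ACh-normalized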
CHRM5 antagonist = human M5 muscarinic receptor antagonists, primary screen, CHO cells, Fluo-8 calcium fluorescence; Muscarinic acetylcholine receptor M5 (Homo sapiens), P08912; CHO-hM5 cells, ACh EC80; inhibition, % at 3 µM; 360,000 tested, 0.59% active; AID 624040, 2012;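 active = inhibition above a per-plate cutoff, the mean of that plate's test compounds plus 3 SD, cut at about 27% in these data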
CHRM4 agonist = human M4 muscarinic receptor agonists, primary screen, CHO-K1 cells, Fluo-8 calcium fluorescence. Muscarinic acetylcholine receptor M4 (Homo sapiens), P08173. CHO-K1 hM4/Gqi5; vehicle 0%, full acetylcholine response 100%. activation, % at 3 µM. 360,000 tested, 0.14% active;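 active = activation above the run mean over all test wells plus 3 SD, cut at about 32% in these data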;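 note: peak over basal fluorescence ratio per well then scaled between controls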
M4 PAM = human M4 muscarinic receptor positive allosteric modulators, primary screen, CHO-K1 cells, Fluo-8 calcium fluorescence; 360,000 tested, 0.4% active; CHO-K1 hM4/Gqi5, ACh EC20; 0% = ACh EC20, 100% = maximal ACh; activation, % at 3 µM; Muscarinic acetylcholine receptor M4 (Homo sapiens), P08173;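 active = activation above its plate's cutoff, the mean activation of sample wells plus 3 SD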
CHRM4 antagonist = human M4 muscarinic receptor antagonists, primary screen, CHO cells, Fluo-8 calcium fluorescence. CHO-hM4 cells, ACh EC80. inhibition, % at 3 µM. Muscarinic acetylcholine receptor M4 (Homo sapiens), P08173. 360,000 tested, 0.73% active;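 active = inhibition above its plate's cutoff, the mean inhibition of sample wells plus 3 SD, cut at about 27% in these data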
Of the large screens only hits and unclear results are named; the others gave an inactive call; ! = not confirmed by another sample. In the library only some 1.8% were active in any assay of this set; here they are far more common.

COC(=O)C1=C(C)N(CCCC(=O)O)C(=O)NC1c1ccc(C#N)cc1 (stereo not given)	none
CC(=O)N[C@@H](Cc1c[nH]c2ccccc12)C(=O)NC1CCCc2ccccc21 (stereo not given in full)	none
CCOC(=O)c1ccc(C(=O)OCC)nc1	M5 PAM 20.7
C#CCOCCOCCOCCNc1nc(N2CCN(C(=O)CCCCCCCCCCNC(=O)[C@H]([C@@H](C)CC)n3cc(CCCCN=C(N)N)nn3)CC2)nc(N2CCN(C(=O)CCCCCCCCCCNC(=O)[C@H](CO)n3cc(CCCCCN)nn3)CC2)n1	CHRM4 antagonist 34
O=C(O)/C=C/C(=O)N1CCN(C(c2ccccc2)c2ccccc2)CC1	CHRM5 antagonist 27, CHRM4 antagonist 30
COc1ccccc1N1C(=O)c2ccc(C(=O)Nc3ccccc3O)cc2C1=O	CHRM5 antagonist 32.6, CHRM4 antagonist 29.6
CC1CCCC(C)N1CCNC(=O)CCc1nnc2n(Cc3ccccc3)c(=O)c3ccccc3n12 (stereo not given)	none
Cc1nn(CC(=O)Nc2cccc(C(F)(F)F)c2)c(=O)c2cccn12	none
CCCn1c(Cc2ccccc2)n[nH]c1=S	none
CN1C(=O)C(C)(C)c2cc(S(=O)(=O)N3CCN(c4ccccc4)CC3)ccc21	none
Cc1oc(-c2ccccc2)cc1C(=O)Nc1cccc(C(=O)O)c1	M4 PAM 42.7
Cc1ccc2c(c1)[C@H]1[C@H](CO2)[C@H](c2ccccc2)[C@]2(C)C(=O)Nc3ccc(Cl)cc3C(=O)N12	none
Cc1ccc(S(=O)(=O)N2[C@@H](c3ccc(Cl)cc3)C(C(=O)O)=C[C@H]2C(C)(C)C)cc1	none
CC(C)CC1CCCCC1OC(=O)C[N+]1(C)CCCCC1 (stereo not given)	CHRM5 antagonist 97, CHRM4 antagonist 87
Cc1cccc(C)c1-n1nnnc1C1(C)CCC(=O)N1Cc1cccc(C(F)(F)F)c1 (stereo not given)	none
CN(C)CCCN1c2ccc(O)cc2Sc2ccc(Cl)cc21	CHRM5 antagonist 56, CHRM4 antagonist 44
CCC(=O)N1CCN(c2ccccc2NC(=O)COc2cc(C)ccc2C(C)C)CC1	CHRM5 antagonist 27
COc1cc(-n2c(=O)c3ccccc3n(Cc3cccc(F)c3)c2=O)cc(OC)c1OC	none
CCOC(=O)[C@H]1[C@H]2COc3ccccc3[C@@H]2N2C(=O)[C@@H](CO)NC(=O)[C@@]12C	none
CCN(CC)c1c([N+](=O)[O-])c(=O)n(C)c2ccccc12	none
CCn1c(=Nc2ccc(N3CCOCC3)cc2)ccc2ccccc21	CHRM5 antagonist 67.0
CNc1nc(NCCOc2ccccc2)c2sccc2n1	none
Cc1ccc(Cl)cc1NC(=O)CSc1sc2c(O)cc(=O)[nH]c2c1C#N	none
CCN(CC(=O)Nc1c(F)cccc1F)C(=O)c1ccc2c(c1)OCCO2	M4 PAM 37
CC(C)Cc1ccc(C(C)C(=O)Nc2nccs2)cc1 (stereo not given)	M5 ag 38, CHRM4 agonist 34, CHRM4 antagonist 30
O=C(NCCc1ccccc1)C(=O)c1cn(CC(=O)N2CCCC2)c2ccccc12	CHRM5 antagonist 27
CN(C(=O)CSc1nccc(=O)[nH]1)C1CCCCC1	M4 PAM 22
O=C(CN(CCc1ccccc1)C(=O)c1csnn1)NCc1ccc(F)cc1	none
Cc1ccccc1C(=O)OCC(=O)NCC1COc2ccccc2O1 (stereo not given)	none
Cc1nn(-c2ccccc2)c(N)c1Sc1cccc([N+](=O)[O-])c1	none
CCOC(=O)Nc1ccc2c(c1)N(C(=O)N1CCN(C)CC1)c1ccccc1S2	CHRM5 antagonist 60
Clc1ccc2c(c1)C(N1CCNCC1)Cc1ccccc1S2 (stereo not given)	CHRM5 antagonist 97, CHRM4 antagonist 82
COc1cc([N+](=O)[O-])ccc1NC(=O)Nc1ccc2c(c1)OCCO2	M5 PAM 22
CCOC(=O)C1CCCN(C(=O)C2COc3ccccc3O2)C1 (stereo not given)	none
Cn1c(SCCN2CCCC2)nnc1C1CCN(S(=O)(=O)c2cccc(F)c2)CC1	CHRM4 antagonist 32.5
CCCCSc1nc(NCc2ccco2)c2c3c(sc2n1)COC(C)(C)C3	none
c1ccc(CCN=C2CCCc3c2[nH]c2ccccc32)cc1	none
Cc1cccc(C)c1-n1nnnc1C(c1ccnc2ccccc12)N1CCN(c2ccccc2F)CC1 (stereo not given)	none
CC(=O)c1ccc(S(=O)(=O)NCCC(=O)NC2CCN(Cc3ccccc3)CC2)cc1	M5 PAM 18.7
COc1ccc(C(C)(NC(C)=O)c2nc(-c3cccc4cccnc34)cs2)cc1 (stereo not given)	none
CC1(C)OC(=O)C2=C(C[C@@H](CCOCc3ccccc3)O[C@@H]2c2ccc(F)cc2)O1	none
Cc1nc2nc(C)n(CCN3CCOCC3)c(=O)c2c(-c2cccc([N+](=O)[O-])c2)c1C(=O)CCCCCCCCCCN1CCC(c2ccccc2)(c2ccccc2)CC1	CHRM5 antagonist 95.8, CHRM4 antagonist 94.6
CCN(CC)CC(=O)Nc1c(C)cccc1C	CHRM4 antagonist 27!
CCOC(=O)C(=CN=C(N)Nc1nc2ccccc2o1)C(=O)OCC	M4 PAM 20
CCNc1nc(NC(C)(C)C)nc(N(C#N)CC)n1	CHRM4 antagonist 61
O=C1N[C@@H](c2ccccc2)COC(=O)[C@@H](Cc2ccc(F)cc2)C/C=C\C[C@@H]1CC(=O)N(CCO)Cc1ccccc1	CHRM4 agonist 56.1
COc1cccc(-c2nc(CS(=O)(=O)CC(=O)N3CCN(C)CC3)c(C)o2)c1	M5 ag 51.8
CSc1cccc(NC(=S)N(CCN(C)C)C(C)c2ccccn2)c1 (stereo not given)	CHRM4 antagonist 33.3
COCCCN1CN(S(=O)(=O)c2ccc(C)cc2C)c2nc3ccccc3nc21	M5 PAM 21
COc1ccc2c(c1)c1c3n2CCN(C)C3=NCC1	M4 PAM 15.2
COc1ccccc1NC(=O)Cc1nnc(SCC(=O)NC2CCCCC2C)n1C (stereo not given)	CHRM5 antagonist 31
COc1ccccc1CN(C)C(=O)CSCC(=O)Nc1ccccc1F	none
O=C(CCSc1ccc(Cl)cc1)N1CCN(S(=O)(=O)c2ccccc2)CC1	none
CCOc1ccc(OCCSc2nc3ccccc3[nH]2)cc1	none
COc1ccc(C#Cc2c(-c3ccccc3)n(-c3ccccc3)c3ccc(CO)cc23)cc1	none
O=C(Cn1c(=O)cnc2ccccc21)Nc1ccccc1N1CCOCC1	M5 PAM 28
COC(=O)Cc1ccc(OC2(C)CCN(Cc3ccccc3OC(F)F)C2)cc1 (stereo not given)	CHRM4 antagonist 55
N#Cc1ccc(NC(=O)Nc2ccc(Oc3ccc(NC(=O)Nc4ccc(C#N)cc4)cc3)cc2)cc1	none
